# According to ChEMBL document CHEMBL5356992, “New nitazoxanide derivatives: design, synthesis, biological evaluation, and molecular docking studies as antibacterial and antimycobacterial agents” (RSC Med Chem, 2023):
# Key:
# [1] = system: Staphylococcus aureus; assay: Antibacterial activity against Staphylococcus aureus ATCC 6538 by broth microdilution method; assay type: functional
# How it was run: (§1)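 CLSI broth microdilution on wild-type strains. E. coli ATCC 8739, P. aeruginosa ATCC 27853 and K. pneumoniae ATCC 10031 served as Gram-negatives. S. aureus ATCC 6538 and E. faecalis ATCC 19433 served as Gram-positives. H. pylori ATCC 700392 was tested as the […]. Ciprofloxacin was the reference drug. MIC is given in μM as the mean of three experiments.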
# [2] = system: Helicobacter pylori; assay: Antibacterial activity against Helicobacter pylori ATCC 700392 by broth microdilution method; assay type: functional; how it was run: as §1
# [3] = system: Klebsiella pneumoniae; assay: Antibacterial activity against Klebsiella pneumoniae ATCC 10031 by broth microdilution method; assay type: functional; how it was run: as §1
# [4] = system: Pseudomonas aeruginosa; assay: Antibacterial activity against Pseudomonas aeruginosa ATCC 27853 by broth microdilution method; assay type: functional; how it was run: as §1
# [5] = system: Escherichia coli; assay: Antibacterial activity against Escherichia coli ATCC 8739 by broth microdilution method; assay type: functional; how it was run: as §1
# [6] = system: Enterococcus faecalis; assay: Antibacterial activity against Enterococcus faecalis ATCC 19433 by broth microdilution method; assay type: functional; how it was run: as §1
# [7] = system: Mycobacterium tuberculosis; assay: Antimycobacterial activity against Mycobacterium tuberculosis H37Rv incubated for 7 days by alamar blue assay; assay type: functional; conditions: 168 h, time 7 day
# How it was run: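 Two-fold serial dilutions in 7H9-S, with growth and sterile controls, incubated at 37 °C for 7 days. Alamar Blue then added and incubated overnight. MIC is the lowest concentration preventing the blue-to-pink change. Means of three experiments.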
# [8] = Selectivity index, ratio of cytotoxicity against mouse RAW264.7 cells to MIC for Mycobacterium tuberculosis H37Rv; assay type: toxicity, cell-based; conditions: read-out: Selectivity Index
# How it was run: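 SI is cytotoxicity divided by the MABA MIC (μg mL⁻¹) against H37Rv. For cytotoxicity, RAW 264.7 cells were grown in RPMI with 10% FBS and penicillin/streptomycin. About 5000 cells per well were seeded on poly-L-lysine plates and held 24 h at 37 °C, 5% CO2. Compounds were added at 25 μg mL⁻¹ for 48 h, then MTT (0.5 mg mL⁻¹) for 3 h. Formazan was read at 595/625 nm and reported as % inhibition.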
# [9] = system: RAW264.7; assay: Cytotoxicity against mouse RAW264.7 cells at 25 ug/ml incubated for 48 hrs by MTT assay; assay type: toxicity, cell-based; conditions: raw264.7, 48 h, at 25 µg/mL
# How it was run: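 RAW 264.7 mouse macrophages were grown in RPMI with 10% FBS plus penicillin/streptomycin to 80–90% confluency. About 5000 cells/well were seeded on poly-L-lysine-coated plates and held 24 h at 37 °C, 5% CO2. Compound was added at 25 μg mL−1 for 48 h at 37 °C. MTT (0.5 mg mL−1) was added for 3 h, and formazan was read at 595 and 625 nm. Result is % inhibition.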
# [10] = system: Staphylococcus aureus; assay: Potency index, ratio of nitazoxanide MIC to test compound MIC for antibacterial activity against Staphylococcus aureus ATCC 6538; assay type: functional
# [11] = system: Pseudomonas aeruginosa; assay: Potency index, ratio of nitazoxanide MIC to test compound MIC for antibacterial activity against Pseudomonas aeruginosa ATCC 27853; assay type: functional
# [12] = system: Klebsiella pneumoniae; assay: Potency index, ratio of nitazoxanide MIC to test compound MIC for antibacterial activity against Klebsiella pneumoniae ATCC 10031; assay type: functional
# [13] = system: Enterococcus faecalis; assay: Potency index, ratio of nitazoxanide MIC to test compound MIC for antibacterial activity against Enterococcus faecalis ATCC 19433; assay type: functional
# [14] = system: Escherichia coli; assay: Potency index, ratio of nitazoxanide MIC to test compound MIC for antibacterial activity against Escherichia coli ATCC 8739; assay type: functional
# [15] = system: Mycobacterium tuberculosis; assay: Potency index, ratio of nitazoxanide MIC to test compound MIC for antitubercular activity against Mycobacterium tuberculosis H37Rv; assay type: functional
# [16] = system: Mycobacterium tuberculosis; assay: Potency index, ratio of ethambutol MIC to test compound MIC for antitubercular activity against Mycobacterium tuberculosis H37Rv; assay type: functional
SMILES,MIC [1] [µM],MIC [2] [µM],MIC [3] [µM],MIC [4] [µM],MIC [5] [µM],MIC [6] [µM],MIC [7] [µg/mL],selectivity ratio [8],Cell growth inhibition [9] [%],Ratio [10],Ratio [11],Ratio [12],Ratio [13],Ratio [14],Ratio [15],Ratio [16]
O=C(O)c1cn(C2CC2)c2cc(N3CCNCC3)c(F)cc2c1=O [CIPROFLOXACIN],3.01,1.5,9.05,4.53,0.3,6.03,,,,,,,,,,
CC[C@@H](CO)NCCN[C@@H](CC)CO [ETHAMBUTOL],,,,,,,1.56,,,,,,,,,
O=C(O)c1cn(-c2ccc(C(=O)Nc3ncc([N+](=O)[O-])s3)c(O)c2)nn1,85,21.2,15.9,10.6,6.64,,25,1,27.5,,,,,,,
CO[C@H]1/C=C/O[C@@]2(C)Oc3c(C)c(O)c4c(O)c(c(/C=N/N5CCN(C)CC5)c(O)c4c3C2=O)NC(=O)/C(C)=C\C=C\[C@H](C)[C@H](O)[C@@H](C)[C@@H](O)[C@@H](C)[C@H](OC(C)=O)[C@@H]1C [RIFAMPIN],,,,,,,0.1,,,,,,,,,
O=C(Nc1ncc([N+](=O)[O-])s1)c1ccc(-n2cc(CN3CCCC3)nn2)cc1O,3.61,19.2,12,7.22,6.01,,> 25,,,25,>50,,,,,
O=C(Nc1ncc([N+](=O)[O-])s1)c1ccc(-n2cc(CN3CCOCC3)nn2)cc1O,6.95,9.27,18.5,148,1190,,> 25,,,25,,,,,,
O=C(Nc1ncc([N+](=O)[O-])s1)c1ccc(-n2cc(CN3C(=O)C(=O)c4cc(Cl)ccc43)nn2)cc1O,,4.75,60.9,,487,,> 25,,,,,,,,,
O=C(Nc1ncc([N+](=O)[O-])s1)c1ccc(-n2cc(CO)nn2)cc1O,,44.1,88.3,353,,132,> 25,,,,,,,,,
O=C(Nc1ncc([N+](=O)[O-])s1)c1ccc(-n2cc(CN3C(=O)C(=O)c4cc(Br)ccc43)nn2)cc1O,0.87,3.5,4.38,5.26,21,8.76,> 25,,,25,>50,<=20,,,,
O=C(Nc1ncc([N+](=O)[O-])s1)c1ccc(-n2cc(CN3C(=O)C(=O)c4cc(F)ccc43)nn2)cc1O,15.7,3.92,,7.85,,4.9,> 25,,,,>50,,25,,,
O=C(Nc1ncc([N+](=O)[O-])s1)c1ccc(-n2cc(CSc3nc4ccccc4s3)nn2)cc1O,3.9,15.6,23.4,31.3,3.9,,> 25,,,25,,,,20,,
CC(=O)Oc1cc(N=[N+]=[N-])ccc1C(=O)Nc1ncc([N+](=O)[O-])s1,11.5,11.5,34.5,91.9,8.61,2.15,1.56,16,17.54,,,,25,,5,1.7
O=C(Nc1ncc([N+](=O)[O-])s1)c1ccc(-n2cc(-c3ccccc3)nn2)cc1O,29.4,14.7,39.2,,,19.6,> 25,,,,,,,,,
[N-]=[N+]=Nc1ccc(C(=O)Nc2ncc([N+](=O)[O-])s2)c(O)c1,9.79,104,313,,4.89,26.1,3.12,8,28.53,,,,,20,,
COC(=O)c1cn(-c2ccc(C(=O)Nc3ncc([N+](=O)[O-])s3)c(O)c2)nn1,10.2,3.84,5.12,15.4,3.84,,> 25,,,,,<=20,,20,,
Cc1ccc2c(c1)C(=O)C(=O)N2Cc1cn(-c2ccc(C(=O)Nc3ncc([N+](=O)[O-])s3)c(O)c2)nn1,506,2.96,3.95,7.91,1.48,5.93,> 25,,,,,<=20,25,20,,
O=C(Nc1ncc([N+](=O)[O-])s1)c1ccc(-n2cc(CN3C(=O)C(=O)c4ccccc43)nn2)cc1O,32.5,130,,16.3,,4.06,> 25,,,,,,25,,,
Cc1ccc(-c2cn(-c3ccc(C(=O)Nc4ncc([N+](=O)[O-])s4)c(O)c3)nn2)cc1,1210,5.91,,303,7.1,75.8,25,1,27.6,,,,,,,
NNC(=O)c1ccncc1 [ISONIAZID],,,,,,,0.05,,,,,,,,,
O=C(Nc1ncc([N+](=O)[O-])s1)c1ccccc1O [TIZOXANIDE],151,11.3,241,362,181,136,,,,,,,,,,
CN1CCN(Cc2cn(-c3ccc(C(=O)Nc4ncc([N+](=O)[O-])s4)c(O)c3)nn2)CC1,4.49,6.74,8.99,144,,,> 25,,,25,,<=20,,,,
COc1ccc2c(c1)C(=O)C(=O)N2Cc1cn(-c2ccc(C(=O)Nc3ncc([N+](=O)[O-])s3)c(O)c2)nn1,92,9.58,491,,15.3,184,> 25,,,,,,,,,
CC(=O)Oc1ccccc1C(=O)Nc1ncc([N+](=O)[O-])s1 [NITAZOXANIDE],104,13,182,417,104,156,,4,20.65,,,,,,,
O=C(Nc1ncc([N+](=O)[O-])s1)c1ccc(-n2cc(CN3CCCCC3)nn2)cc1O,9.31,1.74,1190,,74.5,27.9,> 25,,,,,,,,,
O=C(Nc1ncc([N+](=O)[O-])s1)c1ccc(-n2cc(CN3CCN(c4ccccc4)CC3)nn2)cc1O,505,31.6,253,2.96,11.8,1.97,> 25,,,,>50,,25,,,
